Results of several laboratories.
Protocols differ between the studies behind these lines.
Target: Proto-oncogene tyrosine-protein kinase Src (SRC, Homo sapiens, UniProt P12931)
Effect on: enzyme activity
Mode: inhibitor

O=C(Nc1cnn(-c2csc(C(=O)NC3COC3)c2)c1)Nc1ccccc1Cl  remaining activity (5 µM): 91.1%
Cc1ccc(NC(=O)c2ccc(C)c(C(F)(F)F)c2)cc1C#Cc1nn(C2CCC(O)CC2)c2ncnc(N)c12 (stereo not drawn)  remaining activity (10 µM): 0%
Oc1cccc(-c2nc(N3CCOCC3)c3oc4ncccc4c3n2)c1  remaining activity (10 µM): 99%
Cc1ccc(C(=O)Nc2ccc(CN3CCN(C)CC3)c(C(F)(F)F)c2)cc1C#Cc1cnc2cccnn12  remaining activity (23.5 nM): 12%
Cc1[nH]c(/C=C2\C(=O)Nc3ccc(F)cc32)c(C)c1C(=O)N[C@H]1CCN(C(=O)N(C)C)C1  remaining activity (1 µM): 89%
CC(C)(O)[C@H]1CC[C@H](Nc2ccc3ncc(-c4cccc(C(F)(F)F)c4)n3n2)CC1  remaining activity (1 µM): 27.9%
COc1cc(Nc2cnc(C#N)c(O[C@H](C)CN(C)C)n2)ncc1-c1cnn(C)c1  remaining activity (radiometric; 10 µM): 72%
FC(F)c1nc2ccccc2n1-c1nc(N2CCOCC2)nc(N2CCOCC2)n1  remaining activity (10 µM): 104%
Nc1nc(Nc2ccccc2)sc1C(=O)c1c(F)cccc1F  remaining activity (10 µM): 47%
O=C(Nc1cnn(-c2csc(C(=O)NC3COC3)c2)c1)Nc1c(F)cccc1Cl  remaining activity (5 µM): 98.4%
CC(C)(C)C(=O)c1sc(NC2CCCCC2)nc1N  remaining activity (10 µM): 99%
CC(C)(C)c1nc(-c2cccc(NS(=O)(=O)c3c(F)cccc3F)c2F)c(-c2ccnc(N)n2)s1  remaining activity (radiometric; 1 µM): 68%
